According to ChEMBL document CHEMBL1125318, “4-substituted thiophene- and furan-2-sulfonamides as topical carbonic anhydrase inhibitors” (J Med Chem, 1992):
“And” between values parts separate entries of the source, which are not always exact repeats. Identical values can stand only once. The source made the active and inactive calls. The calls are words filed in the database; no cut-off is given here.

Legend:
Carbonic anhydrase 2 [1] = target: T1, Carbonic anhydrase 2 (Homo sapiens, UniProt P00918); assay: Inhibition of human carbonic anhydrase II; settings: read-out: I50
Procedure, shortened: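 CA II was affinity-purified from human erythrocytes. CO2 hydration was assayed by pH stat in 0.02 M Tris chloride, pH 8.6, at 2 °C with CO2–air (5:95) bubbled at 150 mL/min. The 0.025 N NaOH volume needed to hold pH 8.3 over 3 min was recorded, with inhibitor added before enzyme. I50 was read from semilog plots of % inhibition versus log concentration.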

Oryctolagus cuniculus [2] = assay: Ability to penetrate the albino rabbit eye and to inhibit the target enzyme in an homogenate of the iris-ciliary body at 1 hr postdosing, ex vivo when dosed in 0.5% aqueousi (hydroxymethyl) cellulose.; format: functional
Procedure, shortened: (§1)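 Albino rabbits received one 50 μL drop of test suspension topically; 1 h after dosing the iris-ciliary body was homogenized and its carbonic anhydrase activity measured ex vivo. Screening used 0.5%, with lower concentrations for some compounds. Reference suspensions were given as 0.1% in 0.5% aqueous (hydroxyethyl)cellulose.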

Oryctolagus cuniculus [3] = assay: Ability to penetrate the albino rabbit eye and to inhibit the target enzyme in an homogenate of the iris-ciliary body at 1 hr postdosing, ex vivo when dosed in 0.1% aqueousi (hydroxymethyl) cellulose.; format: functional; procedure, shortened: as §1
Oryctolagus cuniculus [4] = organism: Oryctolagus cuniculus; assay: Maximum Intraocular pressure reduction in alpha-CT rabbits at the dose (as a 50 microL drop of suspension in 0.5% aqueous cellulose); format: functional
Procedure, shortened: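 α-Chymotrypsinized rabbits received a 50 μL topical drop of test suspension. IOP was read before dosing and at 0.5, 1, 2, 3, 4 and 5 h after. The value is the maximum fall from the pre-dose reading. Parallel control groups got a drop of 0.5% aqueous (hydroxyethyl)cellulose.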

[5] = Ionization constant (pKa); format: physicochemical
Procedure, shortened: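 The half-neutralization point was found by titration with 0.5 N NaOH and 0.5 N HCl in 30% EtOH–H2O using a glass electrode.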

[6] = Solubility (pH 7.4, 25 degree C); format: physicochemical; settings: buffer, read-out: S
Carbonic anhydrase 2 [7] = target: T1, Carbonic anhydrase 2; assay: Compound was tested in vitro for binding affinity against human carbonic anhydrase II; (ki*10e-9)
Procedure, shortened: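 Fluorescence competition against dansylamide used purified human erythrocyte CA II (1×10^-7 M) and dansylamide (2×10^-6 M) in pH 7.4, 0.1 ionic strength phosphate buffer at 37 °C. Excitation was 280 nm and emission 460 nm, with stepwise addition of test compound in buffer.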

[8] = Partition coefficient (logD7.4); format: physicochemical; settings: octanol/water, pH 7.4
Procedure, shortened: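 Compound was equilibrated between 1-octanol and 0.1 ionic strength pH 7.4 phosphate buffer; each phase was quantified by UV spectrophotometry.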

[9] = Aqueous solubility (25 degree C); format: physicochemical; settings: read-out: S
[10] = Solubility measured in water; format: physicochemical; settings: read-out: S
Procedure, shortened: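 Solubility was measured in water at 25 °C.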

[11] = Solubility measured pH 7.4 at 25 degree C; format: physicochemical; settings: buffer, read-out: S
Oryctolagus cuniculus [12] = assay: Ability to penetrate the albino rabbit eye and to inhibit the target enzyme in an homogenate of the iris-ciliary body at 1 hr postdosing, ex vivo when dosed in 0.05% aqueousi (hydroxymethyl) cellulose.; format: functional; procedure, shortened: as §1

IC50 (Carbonic anhydrase 2 [1]) [nM]	Compound	Inhibition (Oryctolagus cuniculus [2])	Inhibition (Oryctolagus cuniculus [3]) [%]	also measured
14	CC(C)CNCc1ccc(S(=O)(=O)c2csc(S(N)(=O)=O)c2)cc1O			
2	COc1ccc(C(=O)c2coc(S(N)(=O)=O)c2)cc1	67%	13	
2.1	NS(=O)(=O)c1cc(S(=O)(=O)c2cccc(O)c2)cs1	86%		
9	CN(C)Cc1cc(S(=O)(=O)c2csc(S(N)(=O)=O)c2)ccc1O.Cl	57%	40	
4.8	CC(C)CNCc1ccc(C(=O)c2csc(S(N)(=O)=O)c2)cc1.Cl	87%	77	Max IOP reduction (Oryctolagus cuniculus [4]): inactive
45	COc1ccc(S(=O)(=O)c2csc(S(N)(=O)=O)c2)cc1	68%		pKa [5]: 8.78
7.6	Cl.NS(=O)(=O)c1cc(S(=O)(=O)c2ccc(CN3CCOCC3)cc2)cs1	83%		solubility [6]: 850 µg/mL; pKa [5]: 8.84; Ki (Carbonic anhydrase 2 [7]): 1.43 nM; logD [8]: 0.978
15	Cl.NS(=O)(=O)c1cc(S(=O)(=O)c2ccccc2CNCc2ccccn2)cs1	88%	88	Max IOP reduction (Oryctolagus cuniculus [4]): -6.5 mmHg
12	CC(C)CNCc1cccc(S(=O)(=O)c2csc(S(N)(=O)=O)c2)c1.Cl	84%		
5	NS(=O)(=O)c1cc(S(=O)(=O)c2ccc(O)cc2)cs1	82%		pKa [5]: 9.2; Ki (Carbonic anhydrase 2 [7]): 8 nM
5	Cl.NS(=O)(=O)c1cc(C(=O)c2cccc(CN3CCOCC3)c2)cs1	90%		pKa [5]: 9.03; Ki (Carbonic anhydrase 2 [7]): 10.8 nM; solubility [9]: 4800 µg/mL; logD [8]: 1.11
9	CC(C)CN(C)Cc1cc(C(=O)c2csc(S(N)(=O)=O)c2)ccc1O.Cl	58%		
4	CN1CCN(Cc2ccc(C(=O)c3csc(S(N)(=O)=O)c3)cc2)CC1.Cl	90%		pKa [5]: 9.32; solubility [10]: 5000 µg/mL; solubility [11]: 2000 µg/mL; logD [8]: 0.362
18	CC(C)CNCc1ccccc1S(=O)(=O)c1csc(S(N)(=O)=O)c1.Cl	62%	47	Ki (Carbonic anhydrase 2 [7]): 21.1 nM
9	CCN(CC)Cc1cc(S(=O)(=O)c2csc(S(N)(=O)=O)c2)ccc1O.Cl	71%		
4.2	NS(=O)(=O)c1cc(S(=O)(=O)c2ccc(O)cc2)co1	54%	100	
8	Cl.NS(=O)(=O)c1cc(S(=O)(=O)c2ccc(CNCc3ccccn3)cc2)cs1	92%	75	
13	CC(C)CNCc1ccc(S(=O)(=O)c2csc(S(N)(=O)=O)c2)cc1.Cl	87%	63	Ki (Carbonic anhydrase 2 [7]): 6.5 nM
22	CC(C)NCc1cccc(S(=O)(=O)c2csc(S(N)(=O)=O)c2)c1.Cl	71%		
29	CCCCNCc1ccc(S(=O)(=O)c2csc(S(N)(=O)=O)c2)cc1.Cl	87%	48	
6.4	CN(C)Cc1cc(C(=O)c2csc(S(N)(=O)=O)c2)ccc1O.Cl	59%		Ki (Carbonic anhydrase 2 [7]): 34.4 nM

IC50 (Carbonic anhydrase 2 [1]) [nM]	Compound	Inhibition (Oryctolagus cuniculus [2])	Inhibition (Oryctolagus cuniculus [3]) [%]	also measured
3.2	COc1ccc(C(=O)c2csc(S(N)(=O)=O)c2)cc1	31%		
4.5	CNCc1ccc(C(=O)c2csc(S(N)(=O)=O)c2)cc1.Cl	67%	13	
11	CN1CCN(Cc2ccc(S(=O)(=O)c3csc(S(N)(=O)=O)c3)cc2)CC1.Cl	92%	90	solubility [6]: > 56000 µg/mL; pKa [5]: 9.25; Inhibition (Oryctolagus cuniculus [12]): 29%; solubility [9]: > 43000 µg/mL; logD [8]: 0.38
7	CN(C)Cc1cc(S(=O)(=O)c2coc(S(N)(=O)=O)c2)ccc1O.Cl	81%	78	Ki (Carbonic anhydrase 2 [7]): 2.34 nM and 4.9 nM
3.7	Cl.NS(=O)(=O)c1cc(C(=O)c2ccc(CN3CCOCC3)cc2)cs1	73%		solubility [6]: 70 µg/mL; pKa [5]: 9.28; solubility [10]: 12100 µg/mL; Ki (Carbonic anhydrase 2 [7]): 3.32 nM; Max IOP reduction (Oryctolagus cuniculus [4]): -2.2 mmHg; logD [8]: 1.18
2.5	COc1ccc(S(=O)(=O)c2coc(S(N)(=O)=O)c2)cc1	68% and 97%	95	pKa [5]: 6.32; logD [8]: 1.17
36	CC(C)(C)NCc1ccc(S(=O)(=O)c2csc(S(N)(=O)=O)c2)cc1.Cl	61%		pKa [5]: 9.3; solubility [9]: 4500 µg/mL; logD [8]: -0.143
12	CCCCNCc1ccc(C(=O)c2csc(S(N)(=O)=O)c2)cc1.Cl	95%	68	solubility [6]: 460 µg/mL; pKa [5]: 9.32; solubility [9]: 2400 µg/mL; logD [8]: 0.568
26	CCC(C)NCc1cccc(S(=O)(=O)c2csc(S(N)(=O)=O)c2)c1.Cl (centres undefined)	72%		pKa [5]: 9.05; Max IOP reduction (Oryctolagus cuniculus [4]): -2.3 mmHg; solubility [9]: 20000 µg/mL; logD [8]: 0.477
10	CCN(CC)Cc1cc(S(=O)(=O)c2coc(S(N)(=O)=O)c2)ccc1O.Cl	82%	58	Ki (Carbonic anhydrase 2 [7]): 4 nM
2.5	NS(=O)(=O)c1cc(C(=O)c2ccc(O)cc2)cs1	83%		
16	CCN(CC)Cc1ccc(S(=O)(=O)c2csc(S(N)(=O)=O)c2)cc1O.Cl	84%		
23	CN1CCN(Cc2ccccc2S(=O)(=O)c2csc(S(N)(=O)=O)c2)CC1.Cl	77%	65	pKa [5]: 8.8; Max IOP reduction (Oryctolagus cuniculus [4]): -2.7 mmHg; solubility [9]: > 64000 µg/mL; logD [8]: 1.13
13	CC(C)CNCc1cccc(C(=O)c2csc(S(N)(=O)=O)c2)c1.Cl	68%		Ki (Carbonic anhydrase 2 [7]): 14.5 nM
7	CCN(CC)Cc1cc(C(=O)c2csc(S(N)(=O)=O)c2)ccc1O.Cl	55%	54	Ki (Carbonic anhydrase 2 [7]): 18.6 nM
2.4	Cl.NS(=O)(=O)c1cc(C(=O)c2ccc(CNCc3ccccc3)cc2)cs1	81%		
4.2	Cc1ccc(S(=O)(=O)c2coc(S(N)(=O)=O)c2)cc1	96%	36	
2	Cc1ccc(C(=O)c2csc(S(N)(=O)=O)c2)cc1	26%		
3.2	Cc1ccc(S(=O)(=O)c2csc(S(N)(=O)=O)c2)cc1	86%		
9	CC(C)CCNCc1cccc(C(=O)c2csc(S(N)(=O)=O)c2)c1.Cl	82%		
5	CC(C)CN(C)Cc1cc(S(=O)(=O)c2csc(S(N)(=O)=O)c2)ccc1O.Cl	90%	26	
